Assay results: ChEMBL document CHEMBL1138662, “Macrocyclic diacylglycerol-bis-lactones as conformationally constrained analogues of diacylglycerol-lactones. Interactions with protein kinase C” (J Med Chem, 2004)

Experiments:
[1] = Partition coefficient (logP); assay type: physicochemical; details: octanol/water
[2] = Displacement of [20-3H]-phorbol 12,13-dibutyrate (PDBU) from recombinant Protein kinase C alpha (C1a/C1b domain) in presence of phosphatidyl serine
Outline: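 Competition binding: displacement of bound [20-3H]phorbol 12,13-dibutyrate from recombinant PKCα isozyme with phosphatidylserine present. IC50 derived by fitting data to a theoretical noncooperative competitive inhibition curve; binding affinity reported as Ki.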

| SMILES | logP [1] | Ki [2] [nM] |
| --- | --- | --- |
| CCCCCCCCCCCCCCCCC/C=C1/CC(CO)(COC(C)=O)OC1=O (stereo not given) | 7.11 |  |
| O=C1CCCCCC/C=C2\CC(CO)(CO1)OC2=O (stereo not given) | -0.08 | 1800 |
| O=C1CCCCCCCCCCCCCCCCCC/C=C2/CC(CO)(CO1)OC2=O (stereo not given) | 5.81 | 10.3 |
| CCCCCCCCCCCCCCCCC/C=C1\CC(CO)(COC(C)=O)OC1=O (stereo not given) | 7.11 | 28 |
| CCCCCCCCCCCCCC(=O)OCC(CO)OC(C)=O (stereo not given) | 5.25 | 1000 |
| O=C1CCCCCCCCCCCCCC/C=C2\CC(CO)(CO1)OC2=O (stereo not given) | 3.85 | 12.2 |
| CCCCCCCCCCCCCC(=O)OCC1(CO)CCC(=O)O1 (stereo not given) | 4.53 | 138 |
| O=C1CCCCCCCCCCCCCCCCCC/C=C2\CC(CO)(CO1)OC2=O (stereo not given) | 5.81 | 22 |
| O=C1CCCCCCCCCC/C=C2/CC(CO)(CO1)OC2=O (stereo not given) | 1.88 | 52.7 |
| O=C1CCCCCCCCCCCCCC/C=C2/CC(CO)(CO1)OC2=O (stereo not given) | 3.85 | 6.07 |
| CCCCCCCCCCCCC/C=C1\CC(CO)(COC(C)=O)OC1=O (stereo not given) | 5.36 | 77.8 |
| CC(C)CC(C/C=C1/CC(CO)(COC(=O)C(C)(C)C)OC1=O)CC(C)C (stereo not given) |  | 2.9 |
| CCCCCCCCCCCCC/C=C1/C[C@@](CO)(COC(C)=O)OC1=O (stereo in doubt) | 5.36 | 35.1 |
| CCCCCCCCCCCCC/C=C1/C[C@@](CO)(COC(C)=O)OC1=O (stereo in doubt; 3) |  | 35 |
